The list is not random: actives were taken first. Their share in the collection is about 2.5%.
ADAM10 inh = ADAM10 inhibition, QFRET primary screen; AID 720582; O14672; inhibition, % at 7 µM; recombinant ADAM10, EDANS/DABCYL FRET peptide cleavage, 3 h; 370,000 compounds, 0.62% hits;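 active = inhibition above a per-campaign cutoff equal to the mean of compounds falling between control-based bounds plus 3 SD, cut at about 20% in these data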;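 note: 0% = DMSO wells while the 100% control is not disclosed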
NR2E3 ag-1 = activates human NR2E3 receptor; Q9Y5X4; CHO-S Gal4-NCOR/VP16-NR2E3 two-hybrid, luciferase; inhibition of corepressor binding, % at 3.98 µM; 360,000 compounds, 0.35% hits;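 active = inhibition above the mean of all tested compounds plus 3 SD, cut at about 70% in these data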;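 note: 0% = DMSO with NR2E3 transfected cells and 100% = cells lacking NR2E3 construct; higher means lower luciferase signal from less NR2E3 corepressor binding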
NR2E3 ag-2 = NR2E3 (human) agonism | GST-NR2E3/biotin-RetCOR TR-FRET, 1536-well | inhibition of corepressor binding, % at 4.78 µM | 320,000 compounds, 0.12% hits | AID 2300;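 active = percent inhibition above the cutoff of mean plus 3 SD of all tested compounds, set per screening campaign, cut at about 20% in these data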;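 note: 0% = DMSO wells and 100% = biotin wells as full block of FRET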
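Test system – NR2E3–RetCOR corepressor complex · Quantity – NR2E3 fusion 1.35 nM · Buffer or medium – Tris pH 7.5 · Incubation – Compound–protein incubation for 5 h at 4 °C · Technique – TR-FRET, Eu(K)-anti-GST donor, streptavidin-D2 acceptor, ex 340, em 617/671 nm · Evaluation – percent inhibition of 671/617 nm emission ratio versus biotin and DMSO controls · Plate – 1536-well format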
JMJD2C inh = inhibitors of human GASC-1 (JMJD2C) demethylase. Q9H3R0. GST-JMJD2C(1-420) H3K9me3 demethylation, DELFIA europium. inhibition, % at 2.35 µM. 330,000 compounds, 0.069% hits. AID 2099;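 active = more than half of a compound's replicate wells show inhibition beyond 50%, single wells judged on their own value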;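 note: signal counts dimethyl H3K9 product captured on neutravidin plate; 0% = median of DMSO wells and 100% = 0.3 times that DMSO median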
Target sequence (Q9H3R0 1-420 limits assumed): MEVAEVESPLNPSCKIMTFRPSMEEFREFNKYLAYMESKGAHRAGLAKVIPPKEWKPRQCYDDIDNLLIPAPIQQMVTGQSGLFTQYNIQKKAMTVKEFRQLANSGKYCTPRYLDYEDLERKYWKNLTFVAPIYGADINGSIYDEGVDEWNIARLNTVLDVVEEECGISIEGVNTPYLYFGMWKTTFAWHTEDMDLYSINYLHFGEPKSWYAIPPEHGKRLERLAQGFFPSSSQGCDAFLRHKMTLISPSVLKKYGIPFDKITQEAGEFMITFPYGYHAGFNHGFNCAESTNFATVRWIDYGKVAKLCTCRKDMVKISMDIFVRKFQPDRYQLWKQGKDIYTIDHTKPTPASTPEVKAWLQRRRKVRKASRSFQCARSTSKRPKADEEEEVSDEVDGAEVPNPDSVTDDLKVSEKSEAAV
proKLK7 act = activates the human kallikrein-7 zymogen; P49862; activation, % at 7 µM; purified proKLK7, EDANS-DABCYL substrate fluorescence; 100% is mature enzyme control, 0% vehicle; 370,000 compounds, 0.9% hits;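 active = activation above the mean of all tested compounds plus 3 SD, computed per campaign excluding outliers beyond control limits, cut at about 13% in these data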
ADAM17 inh = inhibitors of human ADAM17; P78536; recombinant ADAM17, EDANS/DABCYL FRET peptide cleavage; inhibition, % at 6.95 µM; 370,000 compounds, 0.83% hits; AID 720648;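 active = inhibition above the mean of compounds lying between control limits plus 3 SD, set per campaign, cut at about 8.5% in these data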;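 note: 0% = DMSO-only wells as the low control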
ADAM10 confirm = confirmation of inhibitors of human ADAM10 | shares compounds with ADAM10 inh | ADAM10 QFRET peptide cleavage, EDANS fluorescence | inhibition, % at 6.95 µM | 2,100 compounds, 1% hits;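 active = inhibition above about 20% chosen separately for each screening run, limit read from the data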;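 note: 0% = DMSO wells and 100% = marimastat wells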
ADAM17 counter = ADAM17 inhibition, counter-screen for ADAM10 exosite hits | ADAM17 QFRET peptide cleavage, EDANS fluorescence | shares compounds with ADAM10 inh | inhibition, % at 6.95 µM | 2,100 compounds, 0.5% hits;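 active = mean triplicate inhibition above the solvent-only control wells' mean plus 3 SD, cut at about 12% in these data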;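 note: 0% = DMSO wells and 100% = marimastat wells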
Numbers without * were called inactive; i = inactive; x = not tested or not shown.

SMILES | ADAM10 inh | NR2E3 ag-1 | NR2E3 ag-2 | JMJD2C inh | proKLK7 act | ADAM17 inh | ADAM10 confirm | ADAM17 counter
CCNC(=O)NC(=O)C(C)OC(=O)c1ccc(-n2nc(SC)sc2=S)cc1 (stereo not drawn) | 22* | -10 | -4 | 9 | 0 | 3 | 1 | 0
CCOC(=O)c1ccc(N/C(=N\S(=O)(=O)c2ccccc2C)c2ccccc2)cc1 | 21* | -14 | 0 | -3 | 0 | 4 | 2 | 1
COc1ccc(CCNC(=O)COc2ccc(S(=O)(=O)NC3CCCCC3)cc2Cl)cc1 | 23* | -26 | 1 | 3 | 0 | 7 | 3 | 1
COc1ccc(CC(=O)NNS(=O)(=O)c2cccc([N+](=O)[O-])c2)cc1OC | 6 | 5 | 2 | -2 | 1 | 2 | x | x
COc1cccc(-n2ccn(CC(=O)NCCc3ccccc3)c(=O)c2=O)c1 | 4 | 13 | 3 | -3 | 0 | -4 | x | x
O=C(O)COc1ccccc1/C=C1\SC(=S)N(c2cccnc2)C1=O | 5 | x | 1 | 5 | -1 | 0 | x | x
O=C(NNC(=S)Nc1ccc(Cl)cc1Cl)c1ccncc1 | 21* | -36 | 2 | 0 | 0 | 7 | 3 | 0
Cc1ccc(S(=O)(=O)Nc2ccccc2CNC2CCCCC2)cc1 | -10 | -14 | 1 | 0 | 0 | -2 | x | x
Cn1cccc1/C=N/NC(=O)c1cc2ccccc2cc1O | 23* | -4 | 8 | -27 | -3 | 1 | 8 | 5
CCCCCCCCN1[C@@H](CC(=O)OC)c2cc(F)ccc2S1(=O)=O | 12 | 6 | 3 | -12 | 0 | 6 | x | x
Nc1c(C(=O)Nc2ccccc2)c2nc3ccccc3nc2n1CCCN1CCOCC1 | -17 | 4 | 0 | 0 | -8 | -13 | x | x
O=C(Nc1ccnn1C1CCN(Cc2cc(Cl)ccc2O)CC1)C1CC1 | 2 | 15 | 1 | 15 | 0 | 2 | x | x
COc1ccccc1NS(=O)(=O)c1cccc(C(=O)OCc2nc3ccccc3s2)c1 | 21* | 0 | -2 | 2 | 0 | 8 | 7 | 2
Cc1c(NC(=O)Nc2cccc(C(F)(F)F)c2)c(=O)n(-c2ccccc2)n1C | -5 | -21 | 2 | 1 | 0 | -7 | x | x
CCc1ccc(N=Nc2ccc(O)c3[nH]cnc23)cc1 | 24* | -67 | -1 | 8 | 1 | 7 | 2 | 1
Cc1cc(Br)c2c(c1)/C(=C/C(=O)c1cccs1)C(=O)N2 | 20* | -27 | -6 | 8 | 0 | 1 | 1 | 0
COc1ccc([C@@H]2CC=C(C(=O)O)[C@H](c3ccc(Br)cc3)N2S(=O)(=O)c2ccccc2C)cc1 | 5 | 27 | x | x | 0 | -2 | x | x
CCOC(=O)[C@@H]1[C@H]2COc3ccc(Br)cc3[C@H]2N2C(=O)N(c3cccc(F)c3)C(=O)[C@]12C | 20* | -27 | 0 | 6 | 1 | 5 | 4 | 1
CCCN1CCN(CCCNC(=O)c2cc3c(=O)[nH]c4ccccc4c3s2)CC1 | i | -3 | -2 | 5 | 5 | -176 | x | x
CC(=O)c1ccc(NC(=O)COC(=O)C2CCN(S(=O)(=O)c3cccs3)CC2)cc1 | 85* | 4 | x | x | 1 | -1 | 0 | 0
O=S1(=O)C[C@H]2NC(=S)N(c3ccccc3)[C@H]2C1 | 7 | -1 | 4 | 4 | 0 | -4 | x | x
CN1C(=O)c2cc(NC(=O)Nc3ccccc3)ccc2OC[C@H]2O[C@@H](CC(=O)NCc3ccc(-c4ccccc4)cc3)CC[C@@H]21 | 12 | x | x | x | 0 | 1 | x | x
CCN1CCCC1CNC(=O)c1cc2c(C)nc3ccccc3c2o1 (stereo not drawn) | -5 | 17 | -1 | 1 | 0 | -3 | x | x

From PubChem
